Data set [1] has as its target Phosphatidylinositol 4-kinase type 2-alpha (Homo sapiens) (UniProt Q9BTU6). The data set is described as follows: Inhibition of recombinant human full length GST-tagged PI4K2alpha expressed in insect cells at 10 uM.
In data set [2] the target is Phosphatidylinositol 4-kinase type 2-beta (Homo sapiens) (UniProt Q8TCG2). The data set is described as follows: Inhibition of recombinant human full length GST-tagged PI4K2beta expressed in insect cells at 10 uM.
Data set [3] concerns the target Phosphatidylinositol 4-kinase alpha (Homo sapiens) (UniProt P42356). Kind of data set: Inhibition of PI4K3alpha (unknown origin) at 10 uM.
Data set [4] concerns the target T1, Voltage-gated inwardly rectifying potassium channel KCNH2 (Homo sapiens, UniProt Q12809).
Data set [5] in a line: in vitro. Conditions: human.
The nature of data set [6]: in vitro. Conditions: mouse.
Data set [7] in a line: physchem. The settings on record: phosphate buffer, pH 7.4.
The nature of data set [8]: physchem. Conditions: pH 7.4 solution.
Data set [9] has as its target T1, Voltage-gated inwardly rectifying potassium channel KCNH2. The source holds these as a separate data set.
The target in data set [10] is T2, Cytochrome P450 3A4 (Homo sapiens, UniProt P08684). The settings on record: liver microsomes.
T2 sequence (P08684 whole entry): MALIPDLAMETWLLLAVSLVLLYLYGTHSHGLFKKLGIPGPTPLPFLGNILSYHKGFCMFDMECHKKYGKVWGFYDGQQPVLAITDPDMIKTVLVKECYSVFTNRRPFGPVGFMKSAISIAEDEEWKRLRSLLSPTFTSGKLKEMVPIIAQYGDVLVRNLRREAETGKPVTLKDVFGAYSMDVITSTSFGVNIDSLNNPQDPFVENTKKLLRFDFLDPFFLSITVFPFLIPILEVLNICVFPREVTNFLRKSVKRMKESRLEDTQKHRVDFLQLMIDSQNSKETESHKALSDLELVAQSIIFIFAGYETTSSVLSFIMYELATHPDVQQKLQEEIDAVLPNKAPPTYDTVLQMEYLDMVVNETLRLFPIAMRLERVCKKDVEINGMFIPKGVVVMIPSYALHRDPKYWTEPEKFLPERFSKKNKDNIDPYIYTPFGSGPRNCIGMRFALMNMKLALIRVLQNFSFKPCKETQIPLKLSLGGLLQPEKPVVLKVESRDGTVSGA
For data set [11] the following is noted: buffer, pH 7.4, 1.5 h.
For data set [12] the following is noted: buffer, 1.5 h, pH 7.4.
Data set [13] in a line: Fraction unbound in mouse blood. Format: ADME, tissue-based.
A short description of data set [14]: Apparent clearance in Balb/c mouse at 10 mg/kg, po after 1 hr. The data set is classed as ADME, organism-based. Conditions: in vivo.
The subject of data set [15] is Mus musculus. The data set is described as follows: Unbound AUC (infinity) in Balb/c mouse at 10 mg/kg, po after 1 hr. The settings on record: in vivo. The data set is classed as ADME, organism-based.
The test system of data set [16] is Mus musculus. Kind of data set: Unbound Cmax in Balb/c mouse at 10 mg/kg, po after 1 hr. Format: ADME, organism-based. Conditions: in vivo.
In data set [17] the test system is Mus musculus. The data set is described as follows: Clearance in Balb/c mouse at 1 mg/kg, iv. The data set is classed as ADME, organism-based. The settings on record: in vivo. In a few lines:
(§1)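 Intravenous PK in male Balb/C mice, n=3, at 1 mpk. Vehicle was 30% DMA or 15% NMP, depending on the compound.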

In data set [18] the test system is Mus musculus. Kind of data set: Unbound AUC in Balb/c mouse at 1 mg/kg, iv. The settings on record: in vivo. The data set is classed as ADME, organism-based. The procedure, abridged:
as §1

Data set [19] deals with Mus musculus. Kind of data set: Half life in Balb/c mouse at 1 mg/kg, iv. Format: ADME, organism-based. The settings on record: in vivo. The procedure, abridged: as §1
In data set [20] the test system is Mus musculus. The data set is described as follows: Volume of distribution at steady state in Balb/c mouse at 1 mg/kg, iv. Format: ADME, organism-based. The settings on record: in vivo. The procedure, abridged: as §1
Data set [21] has as its system Mus musculus. The data set is described as follows: Oral bioavailability in Balb/c mouse at 10 mg/kg after 1 hr. The data set is classed as ADME, organism-based. The settings on record: in vivo, 1 h. The procedure, abridged:
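Male Balb/C mice, n=3. Oral dose of 10 mpk as a homogeneous suspension of crystalline solid in 0.1% Tween 80, 0.1% silicone antifoam, 1% methylcellulose (400 cps) in water. I.v. dose of 1 mpk in 30% DMA or 15% NMP, depending on the compound. Bioavailability was extrapolated from the i.v./p.o. experiments.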

Data set [22] in a line: Apparent clearance in Balb/c mouse at 30 mg/kg, po after 1 hr. Format: ADME, organism-based. The settings on record: in vivo.
A short description of data set [23]: Unbound Tmax in Balb/c mouse at 10 to 100 mg/kg, po. The data set is classed as ADME, organism-based. Conditions: in vivo, read-out: fTmax.
The subject of data set [24] is Mus musculus. The data set is described as follows: Unbound AUC (infinity) in Balb/c mouse at 30 mg/kg, po after 1 hr. The data set is classed as ADME, organism-based. Conditions: in vivo.
For data set [25], the system named is Mus musculus. The data set is described as follows: Unbound Cmax in Balb/c mouse at 30 mg/kg, po after 1 hr. Format: ADME, organism-based. The settings on record: in vivo.
Data set [26] can be described thus: Apparent clearance in Balb/c mouse at 100 mg/kg, po after 1 hr. The data set is classed as ADME, organism-based. The settings on record: in vivo.
The test system of data set [27] is Mus musculus. The data set is described as follows: Unbound AUC (infinity) in Balb/c mouse at 100 mg/kg, po after 1 hr. Conditions: in vivo. Format: ADME, organism-based.
For data set [28], the system named is Mus musculus. Kind of data set: Unbound Cmax in Balb/c mouse at 100 mg/kg, po after 1 hr. The data set is classed as ADME, organism-based. The settings on record: in vivo.
Data set [29] concerns Mus musculus. Kind of data set: Immunosuppressive activity in Balb/c mouse assessed as inhibition of anti-CD3-mediated T-cell activation by measuring IFNgamma release in plasma at 1 mg/kg, po pretreated for 30 mins followed by anti-CD3 stimulation measured after 180 mins by ELISA relative to control. The data set is classed as functional. In a few lines: (§2)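 Balb/C mice (n=8 per group) were dosed orally with 1, 10 or 100 mpk in 0.1% Tween 80, 0.1% silicone antifoam, 1% methylcellulose (400 cps) vehicle, before anti-CD3 challenge. IFNγ release (pg/ml) was measured over a time course. Percent inhibition is the mean (±SEM) relative to the vehicle-treated positive control.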

Data set [30] deals with Mus musculus. The data set is described as follows: Immunosuppressive activity in Balb/c mouse assessed as inhibition of anti-CD3-mediated T-cell activation by measuring IFNgamma release in plasma at 10 mg/kg, po pretreated for 30 mins followed by anti-CD3 stimulation measured after 180 mins by ELISA relative to control. The data set is classed as functional. The procedure, abridged:
as §2

The subject of data set [31] is Mus musculus. The data set is described as follows: Immunosuppressive activity in Balb/c mouse assessed as inhibition of anti-CD3-mediated T-cell activation by measuring IFNgamma release in plasma at 100 mg/kg, po pretreated for 30 mins followed by anti-CD3 stimulation measured after 180 mins by ELISA relative to control. Format: functional. The procedure, abridged:
as §2

Data set [32] deals with Mus musculus. The data set is described as follows: Immunosuppressive activity in po dosed Balb/c mouse assessed as inhibition of anti-CD3-mediated T-cell activation by measuring IFNgamma release in plasma pretreated for 30 mins followed by anti-CD3 stimulation measured after 180 mins by ELISA. Format: functional, organism-based. The procedure, abridged:
as §2

For data set [33], the system named is Mus musculus. The data set is described as follows: Inhibition of allograft rejection in Balb/c mouse heterotopic cardiac transplantation model using C57BL/6 as cardiac donor assessed as long-term graft survival rate by measuring cardiac allograft function by daily palpitation at 100 mg/kg administered via oral gavage as qd for 28 days relative to control. The data set is classed as functional. The settings on record: 672 h.

Data set [34] concerns Mus musculus. The data set is described as follows: Inhibition of allograft rejection in Balb/c mouse heterotopic cardiac transplantation model using C57BL/6 as cardiac donor assessed as long-term graft survival rate by measuring cardiac allograft function by daily palpitation at 100 mg/kg administered via oral gavage as qd for 28 days measured after treatment withdrawal. Format: functional, organism-based.

Data set [35] has as its system Mus musculus. The data set is described as follows: Immunosuppressive activity in OXA-induced Balb/c mouse T-cell dependent model of antibody response assessed as inhibition of IgG1 production in serum at 100 mg/kg, po qd pretreated for 30 mins followed by OXA challenge measured on day 7 post dose by ELISA. The data set is classed as functional, organism-based.
The test system of data set [36] is Mus musculus. The data set is described as follows: Immunosuppressive activity in OXA-induced Balb/c mouse T-cell dependent model of antibody response assessed as inhibition of IgG1 production in serum at 100 mg/kg, po qd pretreated for 30 mins followed by OXA challenge measured on day 14 post dose by ELISA. The data set is classed as functional, organism-based.

Data set [37] concerns Salmonella typhimurium. The data set is described as follows: Genotoxicity in Salmonella typhimurium TA1537 up to 1667 ug/plate in presence or absence of liver S9 fraction by Ames test. The data set is classed as toxicity, organism-based. Conditions: salmonella enterica subsp. enterica serovar typhimurium. The procedure, abridged:
(§3)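 Three-strain bacterial miniAMES with TA1537, TA98 and TA100, with and without S9 activation. Top concentrations 500 and 1667 µg.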

Data set [38] relates to Salmonella typhimurium. Kind of data set: Genotoxicity in Salmonella typhimurium TA98 up to 1667 ug/plate in presence or absence of liver S9 fraction by Ames test. Format: toxicity, organism-based. Conditions: salmonella enterica subsp. enterica serovar typhimurium. In a few lines: as §3
For data set [39], the system named is Salmonella typhimurium. The data set is described as follows: Genotoxicity in Salmonella typhimurium TA100 up to 1667 ug/plate in presence or absence of liver S9 fraction by Ames test. Conditions: salmonella enterica subsp. enterica serovar typhimurium. The data set is classed as toxicity, organism-based. In a few lines: as §3
In data set [40] the target is T2, Cytochrome P450 3A4.

Converted amounts (≈) assume the structure as drawn. The source made the active and inactive calls. The rule behind the calls is not given here. A value given as a limit tells only on which side of the number the result lay.

T1 sequence (Q12809 whole entry): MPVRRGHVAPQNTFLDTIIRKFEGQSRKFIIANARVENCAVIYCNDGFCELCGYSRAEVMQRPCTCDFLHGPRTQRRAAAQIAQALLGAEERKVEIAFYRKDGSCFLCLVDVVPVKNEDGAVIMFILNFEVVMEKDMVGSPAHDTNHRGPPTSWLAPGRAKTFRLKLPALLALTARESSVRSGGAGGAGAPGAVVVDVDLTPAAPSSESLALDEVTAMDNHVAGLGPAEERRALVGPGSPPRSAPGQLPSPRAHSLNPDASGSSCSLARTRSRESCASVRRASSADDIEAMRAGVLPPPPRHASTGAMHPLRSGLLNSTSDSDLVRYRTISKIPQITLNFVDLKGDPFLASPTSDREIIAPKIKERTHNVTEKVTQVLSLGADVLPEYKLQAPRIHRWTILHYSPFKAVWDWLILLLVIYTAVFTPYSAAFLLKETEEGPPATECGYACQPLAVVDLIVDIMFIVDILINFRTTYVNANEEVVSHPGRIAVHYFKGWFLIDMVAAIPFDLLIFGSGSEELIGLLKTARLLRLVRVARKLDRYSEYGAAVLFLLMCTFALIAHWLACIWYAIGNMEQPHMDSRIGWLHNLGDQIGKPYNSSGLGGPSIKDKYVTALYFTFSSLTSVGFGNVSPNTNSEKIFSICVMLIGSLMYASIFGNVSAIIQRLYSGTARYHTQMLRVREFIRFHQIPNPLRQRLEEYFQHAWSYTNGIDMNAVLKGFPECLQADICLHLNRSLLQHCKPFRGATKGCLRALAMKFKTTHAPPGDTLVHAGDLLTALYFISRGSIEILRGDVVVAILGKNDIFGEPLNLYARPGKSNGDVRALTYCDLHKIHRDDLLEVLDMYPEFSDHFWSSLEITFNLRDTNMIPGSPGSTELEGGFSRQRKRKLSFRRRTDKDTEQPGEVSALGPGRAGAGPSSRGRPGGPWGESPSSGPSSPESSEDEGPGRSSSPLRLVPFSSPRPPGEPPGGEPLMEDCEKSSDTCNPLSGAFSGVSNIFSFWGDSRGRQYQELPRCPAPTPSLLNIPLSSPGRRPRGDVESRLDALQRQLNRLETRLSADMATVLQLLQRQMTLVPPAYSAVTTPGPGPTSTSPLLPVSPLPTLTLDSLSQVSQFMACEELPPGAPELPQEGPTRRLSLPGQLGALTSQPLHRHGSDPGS
Sequence of Phosphatidylinositol 4-kinase type 2-beta (Homo sapiens) (Q8TCG2 whole entry): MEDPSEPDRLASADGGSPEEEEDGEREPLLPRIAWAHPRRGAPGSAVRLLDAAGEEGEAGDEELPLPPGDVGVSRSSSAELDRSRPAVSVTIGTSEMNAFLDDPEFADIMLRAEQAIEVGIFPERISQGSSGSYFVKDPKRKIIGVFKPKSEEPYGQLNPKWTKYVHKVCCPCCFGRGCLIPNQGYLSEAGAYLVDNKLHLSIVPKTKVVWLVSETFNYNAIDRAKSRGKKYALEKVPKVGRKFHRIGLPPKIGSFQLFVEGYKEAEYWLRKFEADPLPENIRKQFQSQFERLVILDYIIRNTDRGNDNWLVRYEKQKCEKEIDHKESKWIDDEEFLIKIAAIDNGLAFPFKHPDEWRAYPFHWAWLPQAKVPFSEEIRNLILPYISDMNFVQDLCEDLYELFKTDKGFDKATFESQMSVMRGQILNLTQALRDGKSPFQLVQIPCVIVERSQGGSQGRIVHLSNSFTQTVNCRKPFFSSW
Sequence of Phosphatidylinositol 4-kinase type 2-alpha (Homo sapiens) (Q9BTU6 whole entry): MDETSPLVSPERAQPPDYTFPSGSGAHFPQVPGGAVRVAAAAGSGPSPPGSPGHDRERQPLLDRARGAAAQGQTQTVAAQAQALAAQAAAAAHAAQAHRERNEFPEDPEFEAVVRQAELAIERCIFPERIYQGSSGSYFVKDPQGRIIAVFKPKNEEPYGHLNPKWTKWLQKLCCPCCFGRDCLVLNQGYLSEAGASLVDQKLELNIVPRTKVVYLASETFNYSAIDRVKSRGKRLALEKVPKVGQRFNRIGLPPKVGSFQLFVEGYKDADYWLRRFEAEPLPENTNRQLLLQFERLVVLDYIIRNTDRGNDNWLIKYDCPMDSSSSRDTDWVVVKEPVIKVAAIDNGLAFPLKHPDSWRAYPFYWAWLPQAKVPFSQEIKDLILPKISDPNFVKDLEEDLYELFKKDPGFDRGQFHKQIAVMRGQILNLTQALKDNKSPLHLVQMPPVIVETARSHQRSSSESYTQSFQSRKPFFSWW
Sequence of Phosphatidylinositol 4-kinase alpha (Homo sapiens) (P42356 whole entry, looked up): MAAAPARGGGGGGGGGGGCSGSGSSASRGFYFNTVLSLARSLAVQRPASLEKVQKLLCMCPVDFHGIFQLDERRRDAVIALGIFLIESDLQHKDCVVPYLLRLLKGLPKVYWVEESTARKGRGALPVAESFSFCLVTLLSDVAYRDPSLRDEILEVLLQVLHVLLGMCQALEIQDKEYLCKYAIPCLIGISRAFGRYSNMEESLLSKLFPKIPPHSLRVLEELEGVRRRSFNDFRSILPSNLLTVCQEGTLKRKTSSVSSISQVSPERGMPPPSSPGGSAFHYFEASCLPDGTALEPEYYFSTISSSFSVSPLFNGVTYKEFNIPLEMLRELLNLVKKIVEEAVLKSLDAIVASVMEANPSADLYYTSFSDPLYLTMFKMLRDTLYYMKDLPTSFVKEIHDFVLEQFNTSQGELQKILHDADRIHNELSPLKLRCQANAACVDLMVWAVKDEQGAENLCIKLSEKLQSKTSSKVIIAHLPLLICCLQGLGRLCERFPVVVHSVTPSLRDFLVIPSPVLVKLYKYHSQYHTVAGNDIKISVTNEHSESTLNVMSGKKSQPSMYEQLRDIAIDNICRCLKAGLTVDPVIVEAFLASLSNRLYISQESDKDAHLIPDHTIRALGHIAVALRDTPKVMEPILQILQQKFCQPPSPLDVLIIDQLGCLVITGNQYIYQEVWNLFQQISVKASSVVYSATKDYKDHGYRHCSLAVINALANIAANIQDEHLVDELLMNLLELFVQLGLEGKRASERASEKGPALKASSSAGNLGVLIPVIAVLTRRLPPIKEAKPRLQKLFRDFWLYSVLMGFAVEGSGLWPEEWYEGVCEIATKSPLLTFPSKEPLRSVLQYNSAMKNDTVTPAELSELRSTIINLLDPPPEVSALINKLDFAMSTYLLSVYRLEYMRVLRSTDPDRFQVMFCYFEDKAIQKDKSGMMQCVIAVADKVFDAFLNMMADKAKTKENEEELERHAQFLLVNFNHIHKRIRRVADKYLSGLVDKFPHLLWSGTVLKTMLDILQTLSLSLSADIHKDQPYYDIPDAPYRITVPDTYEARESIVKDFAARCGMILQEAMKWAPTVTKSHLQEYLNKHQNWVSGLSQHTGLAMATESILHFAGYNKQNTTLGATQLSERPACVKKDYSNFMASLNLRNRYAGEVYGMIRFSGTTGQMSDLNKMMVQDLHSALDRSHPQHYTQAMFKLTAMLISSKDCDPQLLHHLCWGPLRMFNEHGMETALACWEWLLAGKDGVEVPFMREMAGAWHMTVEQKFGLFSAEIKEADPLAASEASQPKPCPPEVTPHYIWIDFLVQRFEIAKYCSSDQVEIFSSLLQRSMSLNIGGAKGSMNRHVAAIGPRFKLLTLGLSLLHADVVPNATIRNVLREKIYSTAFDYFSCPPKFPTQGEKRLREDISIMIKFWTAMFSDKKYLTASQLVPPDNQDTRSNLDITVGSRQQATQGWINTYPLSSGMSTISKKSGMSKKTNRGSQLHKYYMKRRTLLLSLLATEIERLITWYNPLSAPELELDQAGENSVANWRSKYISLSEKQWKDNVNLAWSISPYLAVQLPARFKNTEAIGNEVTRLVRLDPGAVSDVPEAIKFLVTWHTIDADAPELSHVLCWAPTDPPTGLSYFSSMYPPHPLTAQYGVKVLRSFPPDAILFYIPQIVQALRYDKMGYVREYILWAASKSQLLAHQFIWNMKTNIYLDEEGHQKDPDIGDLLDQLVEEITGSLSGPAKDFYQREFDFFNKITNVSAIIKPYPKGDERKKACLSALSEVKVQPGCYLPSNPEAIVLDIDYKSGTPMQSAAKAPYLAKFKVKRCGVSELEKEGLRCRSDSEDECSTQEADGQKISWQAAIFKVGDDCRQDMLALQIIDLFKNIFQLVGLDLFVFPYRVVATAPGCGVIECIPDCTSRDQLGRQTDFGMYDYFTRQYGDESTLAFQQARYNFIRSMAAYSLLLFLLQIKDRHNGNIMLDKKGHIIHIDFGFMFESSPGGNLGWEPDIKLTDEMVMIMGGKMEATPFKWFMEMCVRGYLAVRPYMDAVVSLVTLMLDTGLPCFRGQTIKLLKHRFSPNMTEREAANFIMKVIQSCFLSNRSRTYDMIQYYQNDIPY

With `Cc1ccc(NC(=O)N2CCN(c3nc(N)nc4sc(-c5cccnc5)nc34)CC2)cc1`, the inhibition entry in data set [1], in data set [2] and in data set [3] was “inactive” each time. In addition, the IC50 in [4] turned out to be 2 µM. The microsomal CLint at 0.75 h, 3 µM in [5] (microsomes) turned out to be 32 µL/min/mg; in data set [6] (microsomes), 72 µL/min/mg. In data set [7], this molecule yielded a logD at 1.5 h of 3.42. In [8], this molecule registered a solubility (kinetic) at 1.5 h of 9 µM (≈ 4.02 µg/mL).

In the case of `Nc1nc(N2CCN(C(=O)COc3ccc(Cl)cc3)CC2)c2nc(-c3cccnc3)sc2n1`, the IC50 result in [9] and in [10] was “Nd(Insoluble)” each time. Moreover, the logD entry in data set [11] is reported as “Nd(Insoluble)”. In data set [12], the Kinetic_solubility entry is listed as “Nd(Insoluble)”. Moreover, the microsomal CLint at 0.75 h, 3 µM in data set [5] (liver microsomes) came out at 34 µL/min/mg; in [6] (liver microsomes) it was 133 µL/min/mg.

As for `COc1ccc(NC(=O)N2CCN(c3nc(N)nc4scnc34)CC2)cc1`, the inhibition result in data set [1], in data set [2] and in data set [3] was “inactive” each time. Also, the fraction unbound in [13] came out at 0.061. Further, the values for the CL/F in [14], in data set [22] and in data set [26] were 80 mL/min/kg, 112 mL/min/kg and 86 mL/min/kg, respectively. Besides, the fAUC is 0.332 to 0.333 µM·h in data set [15], “Nd(Insoluble)” in data set [18], 0.769 µM·h in data set [24] and 3.907 µM·h in data set [27]. The results for the fCmax in [16], in data set [25] and in data set [28] were 154 nM, 444 nM and 967 nM, respectively. In addition, the CL entry in data set [17] was “Nd(Insoluble)”. Moreover, the t1/2 result in [19] is recorded as “Nd(Insoluble)”. Besides, the Vdss result in data set [20] is on record as “Nd(Insoluble)”. Also, the F result in [21] is “Nd(Insoluble)”. Moreover, the Tmax in data set [23] is 1 h. The inhibition in vivo at 1 mg/kg in data set [29] was 24.6%. The inhibition in vivo at 10 mg/kg in [30] worked out at 54.9%. For the same molecule, the inhibition in vivo at 100 mg/kg in [31] is 87.5%. Also, the inhibition entry in data set [32] was “Dose-dependent effect”. For the same molecule, in data set [33], the survival at 100 mg/kg turned out to be 50%. Moreover, the inhibition entry in data set [34], in data set [35] and in data set [36] was “Active” each time. For the same molecule, the Activity entry in data set [37], in [38] and in [39] was “Non-Toxic” each time. The IC50 was 28 µM in [4] and more than 20 µM in data set [40]. For the same molecule, the figures for the microsomal CLint at 0.75 h, 3 µM in [5] (liver microsomes) and in data set [6] (liver microsomes) were 21 µL/min/mg and 15 µL/min/mg, respectively. In addition, the logD at 1.5 h in data set [7] was determined as 1.85. Moreover, the kinetic solubility at 1.5 h in data set [8] worked out at 85 µM (≈ 32.8 µg/mL).

For the origin of these results see ChEMBL document CHEMBL4190408 (J Med Chem, 2018).
